How the values were obtained:
[1] = tested on: K562; assay: Growth inhibition of human K562 cells expressing p210Bcr/Abl after 96 hrs by trypan blue exclusion assay; format: functional, cell-based; conditions: K562, 96 h
Outline: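 K562 cells were kept in RPMI with 10% FBS and penicillin–streptomycin at 37 °C under 5% CO2. Cells were seeded at 1 × 10^5 cells/mL with a range of compound concentrations, using DMSO as the negative control. After 96 h, viability was counted by Trypan blue exclusion and expressed as percent of DMSO control to derive GI50.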

[2] = tested on: DU-145; assay: Growth inhibition of human DU145 cells after 96 hrs by trypan blue exclusion assay; format: functional; conditions: DU-145, 96 h

SMILES	GI50 [1] [µM]	GI50 [2] [µM]
O=C(/C(=C\c1ccc(O)c([N+](=O)[O-])c1)Sc1ccccc1Br)c1ccc(Br)cc1	10	10
O=C(/C(=C\c1ccc(Oc2ccccc2)cc1)Sc1ccc(Br)cc1)c1ccc(Br)cc1	50	50
O=C(/C(=C\c1ccccc1OCc1ccccc1)SCc1ccc(F)cc1)c1ccc(Cl)cc1	1	1
O=C(/C(=C\c1ccc(Cl)c([N+](=O)[O-])c1)S(=O)(=O)c1ccc(Br)cc1)c1ccc(Br)cc1	1	10
Cc1ccc(CS(=O)(=O)/C(=C/c2ccccc2Br)C(=O)c2ccc(Cl)cc2)cc1	25	25
COc1ccccc1/C=C(/Sc1ccc(C)cc1)C(=O)c1ccc(Br)cc1	1	9
O=C(/C(=C\c1ccc([N+](=O)[O-])c(O)c1)SCc1ccc(Br)cc1)c1ccc(C(F)(F)F)cc1	1	1
O=C(/C(=C\c1cccc(Cl)c1Cl)SCc1ccc(Cl)cc1)c1ccc(Br)cc1	10	10
Cc1ccsc1/C=C(/SCc1ccc(Cl)c(Cl)c1)C(=O)c1ccc(Cl)cc1	50	50
O=C(/C(=C\c1ccc(O)cc1O)SCc1ccc(Cl)cc1)c1ccc(Cl)cc1	50	50
O=C(/C(=C\c1ccc(O)cc1)S(=O)(=O)Cc1ccc(F)cc1)c1ccc(Br)cc1	10	10
COc1ccccc1/C=C(\C(=O)c1ccc(Cl)cc1)S(=O)(=O)Cc1ccc(Cl)c(Cl)c1	1	1
O=C(C(=Cc1ccc(Br)cc1)S(=O)(=O)Cc1ccccc1Cl)c1ccc(Cl)cc1	1	1
O=C(O)c1ccc(C(=O)/C(=C\c2ccc(Br)c([N+](=O)[O-])c2)SCc2ccccc2Cl)cc1	1	1
O=C(/C(=C\c1ccccc1F)S(=O)(=O)c1ccc(Br)cc1)c1ccc(Cl)cc1	25	25
COc1ccc2[nH]cc(/C=C(/Sc3ccc(Br)cc3)C(=O)c3ccc(Br)cc3)c2c1	10	10
Cc1ccc(S(=O)(=O)/C(=C/c2sccc2C)C(=O)c2ccc(Cl)cc2)cc1	10	10
O=C(/C(=C\c1ccc(Br)c(O)c1)Sc1ccc(Br)cc1)c1ccc(Br)cc1	1	1
O=C(C(=Cc1ccc(I)cc1)S(=O)(=O)Cc1ccc(I)cc1)c1ccc(Br)cc1	> 50	20
Cc1ccc(CS(=O)(=O)/C(=C/c2ccc(N(C)C)cc2)C(=O)c2ccc(Cl)cc2)cc1	50	50
O=C(/C(=C\c1ccc(O)c([N+](=O)[O-])c1)SCc1ccc(Br)cc1)c1c(F)c(F)c(F)c(F)c1F	10	10
O=C(/C(=C\c1ccccc1OCc1ccccc1)Sc1ccccc1Cl)c1ccccc1Cl	50	50
Cc1ccc(CS/C(=C/c2ccc(F)cc2C(F)(F)F)C(=O)c2ccc(Cl)cc2)cc1	50	50
Cc1ccc(S/C(=C/c2c[nH]c3ccc(Br)cc23)C(=O)c2ccc(Cl)cc2)cc1	1	1
COc1ccccc1/C=C(/SCc1ccc(C)cc1)C(=O)c1ccc(Cl)cc1	10	10

SMILES	GI50 [1] [µM]	GI50 [2] [µM]
O=C(/C(=C\c1ccc(OCc2ccccc2)cc1)SCc1ccc(Cl)cc1)c1ccc(Cl)cc1	10	1
O=C(/C(=C\c1cc(Cl)cc(Cl)c1Cl)S(=O)(=O)Cc1ccc(Cl)cc1)c1ccc(Br)cc1	1	1
O=C(/C(=C\c1ccccc1OCc1ccccc1)Sc1ccc(F)cc1)c1ccc(Cl)cc1	1	1
O=C(/C(=C\c1ccc(Cl)cc1)SCc1ccc(Br)cc1)c1ccccc1Cl	1	25
COc1cc(OC)c(C=C(C(=O)c2ccc(Cl)cc2)[S+]([O-])Cc2ccccc2Cl)c(OC)c1 (stereo unspecified)	50	10
CN(C)c1ccc(/C=C(/SCc2ccc(Cl)cc2)C(=O)c2ccc(Cl)cc2)cc1	10	> 100
COc1ccc(C=C(C(=O)c2ccc(OC)cc2)S(=O)(=O)Cc2ccc([N+](=O)[O-])cc2)cc1	10	25
O=C(/C(=C\c1c[nH]c2ccccc12)S(=O)(=O)c1ccc(Br)cc1)c1ccc(Br)cc1	25	25
COc1ccc(/C=C(/SCc2ccc(F)cc2)C(=O)c2ccc(C(=O)O)cc2)cc1O	1	10
O=C(C(=Cc1ccc(O)c([N+](=O)[O-])c1)SCc1ccc(Br)cc1)c1ccc([N+](=O)[O-])c(Cl)c1	1	1
O=C(/C(=C\c1ccc(O)c([N+](=O)[O-])c1)Sc1ccc(Br)cc1)c1c(F)c(F)c(F)c(F)c1F	1	1
O=C(/C(=C\c1ccc(Br)cc1)SCc1ccc(F)cc1)c1ccc(Br)cc1	1	25
O=C(/C(=C\c1ccccc1OCc1ccccc1)S(=O)(=O)c1ccc(F)cc1)c1ccc(Cl)cc1	1	1
O=C(/C(=C\c1csc([N+](=O)[O-])c1)S(=O)(=O)c1ccc(Br)cc1)c1ccc(Br)cc1	1	1
Nc1c(Br)cc(Br)cc1/C=C(\C(=O)c1ccc(Br)cc1)S(=O)(=O)c1ccc(Br)cc1	25	25
Cc1ccc(CS(=O)(=O)/C(=C/c2c(O)cc(O)cc2O)C(=O)c2ccc(Cl)cc2)cc1	> 100	> 100
Cc1ccc(S/C(=C/c2c[nH]c3ccc(Cl)cc23)C(=O)c2ccc(Br)cc2)cc1	1	1
Cc1ccc(S(=O)(=O)/C(=C/c2ccc(F)cc2F)C(=O)c2ccc(Br)cc2)cc1	> 100	> 100
Cc1ccc(S(=O)(=O)/C(=C/c2ccc(Cl)cc2)C(=O)c2ccc(Cl)cc2)cc1	1	1
O=C(C(=Cc1ccc(Br)cc1)SCc1ccccc1Cl)c1ccc(Cl)cc1	1	10
Cc1ccc(S/C(=C/c2ccc(-c3ccccc3)cc2)C(=O)c2ccc(Cl)cc2)cc1	25	50
CN1CCN(c2ccc(/C=C(/SCc3ccc(Br)cc3)C(=O)c3ccc(C(=O)O)cc3)cc2[N+](=O)[O-])CC1	1	10
Cc1ccc(CS/C(=C/c2cccc(Cl)c2Cl)C(=O)c2ccc(Cl)cc2)cc1	25	25
COc1ccc(S(=O)(=O)/C(=C/c2ccccc2OCc2ccccc2)C(=O)c2ccc(Cl)cc2)cc1	1	1
Cc1ccc(/C=C(\C(=O)c2ccc(Cl)cc2)S(=O)(=O)Cc2ccc(Cl)cc2Cl)s1	25	10

SMILES	GI50 [1] [µM]	GI50 [2] [µM]
COc1ccc(/C=C(\C(=O)c2ccc(Br)cc2)S(=O)(=O)Cc2ccc(Cl)cc2)cc1	10	25
Cc1ccc(S(=O)(=O)/C(=C/c2sccc2C)C(=O)c2ccc(Br)cc2)cc1	25	25
COc1ccc(/C=C(/SCc2ccc(Cl)cc2)C(=O)c2ccc(Br)cc2)cc1O	1	1
CC(=O)Nc1ccc(/C=C(/SCc2ccc(F)cc2)C(=O)c2ccc(C(=O)O)cc2)cc1[N+](=O)[O-]	1	10
O=C(O)c1ccc(C(=O)/C(=C\c2ccc(Br)cc2)SCc2ccc(Br)cc2)cc1	1	1
CN(C)c1ccc(/C=C(/Sc2ccc(Br)cc2)C(=O)c2ccc(Cl)cc2)cc1	> 100	> 100
COc1ccc(/C=C(\C(=O)c2ccc(Cl)cc2)S(=O)(=O)Cc2ccc(Cl)cc2)c(OC)c1OC	1	10
Cc1ccc(CS/C(=C/c2c(O)cc(O)cc2O)C(=O)c2ccc(Cl)cc2)cc1	50	50
COc1ccc(/C=C(\C(=O)c2ccc(Br)cc2)S(=O)(=O)c2ccc(C)cc2)cc1	1	1
CSc1ccc(/C=C(\C(=O)c2ccc(Cl)cc2)S(=O)(=O)Cc2ccc(C)cc2)cc1	25	10
Cc1cc(F)ccc1/C=C(/SCc1ccc(F)cc1)C(=O)c1ccc(Br)cc1	10	10
Cc1ccc(S(=O)(=O)/C(=C/c2ccc(C)s2)C(=O)c2ccc(Cl)cc2)cc1	25	50
O=C(/C(=C\c1c(O)cc(O)cc1O)Sc1ccccc1Br)c1ccc(Cl)cc1	> 100	> 100
O=C(/C(=C\c1ccc([N+](=O)[O-])c(O)c1)Sc1c(F)c(F)c(F)c(F)c1F)c1ccc(Br)cc1	1	10
Cc1ccc(S(=O)(=O)/C(=C/c2c(F)c(F)c(F)c(F)c2F)C(=O)c2ccc(Cl)cc2)cc1	50	> 100
O=C(/C(=C\c1cc([N+](=O)[O-])ccc1F)S(=O)(=O)Cc1ccc(F)cc1)c1ccc(Br)cc1	50	> 100
CC(=O)Oc1ccc(/C=C(\C(=O)c2ccc(Cl)cc2)S(=O)(=O)c2ccc(C)cc2)cc1	10	25
O=C(/C(=C\c1ccccc1O)Sc1ccccc1Br)c1ccc(Br)cc1	50	50
Cc1ccc(CS/C(=C/c2cc(Cl)cc(Cl)c2)C(=O)c2ccc(Cl)cc2)cc1	10	10
O=C(/C(=C\c1ccccc1OCc1ccccc1)S(=O)(=O)Cc1ccc(F)cc1)c1ccc(Cl)cc1	1	10
O=C(/C(=C\c1ccc(F)c([N+](=O)[O-])c1)S(=O)(=O)c1ccc(Br)cc1)c1ccc(Br)cc1	10	25
Cc1ccc(S/C(=C/c2ccc(Br)cc2)C(=O)c2ccc(Cl)cc2)cc1	50	25
Cc1ccc(CS/C(=C/c2ccc(F)c(C)c2)C(=O)c2ccc(Cl)cc2)cc1	10	25

— ChEMBL document CHEMBL1240409, “Design, synthesis and evaluation of (E)-alpha-benzylthio chalcones as novel inhibitors of BCR-ABL kinase” (Bioorg Med Chem, 2010)
